We go through 26 compounds from ChEMBL document CHEMBL1132311, “Design and synthesis of isoxazoline derivatives as factor Xa inhibitors. 1” (J Med Chem, 1999).

Experiment [1] deals with Coagulation factor X (Homo sapiens, UniProt P00742). Nature of the experiment: Binding affinity to purified human coagulation factor Xa (FXa).
Experiment [2] has as its target Prothrombin (Homo sapiens, UniProt P00734). Nature of the experiment: The binding affinity towards thrombin obtained from human purified enzymes.
The target in experiment [3] is T1, Serine protease 1 (Homo sapiens, UniProt P07477). Nature of the experiment: The binding affinity was measured towards human purified trypsin. In outline: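 Human purified enzymes, microtiter format; 0.1 M sodium phosphate, 0.2 M NaCl, 0.5% PEG 6000, pH 7.0. Compound at 10 to 0.00316 µM (eight half-log steps). Absorbance at 405 nm read for 30 min; rates vs uninhibited controls give % activity, Ki calculated from substrate concentration and Km. Duplicate runs with the same internal standards.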
T1 sequence (P07477 whole entry): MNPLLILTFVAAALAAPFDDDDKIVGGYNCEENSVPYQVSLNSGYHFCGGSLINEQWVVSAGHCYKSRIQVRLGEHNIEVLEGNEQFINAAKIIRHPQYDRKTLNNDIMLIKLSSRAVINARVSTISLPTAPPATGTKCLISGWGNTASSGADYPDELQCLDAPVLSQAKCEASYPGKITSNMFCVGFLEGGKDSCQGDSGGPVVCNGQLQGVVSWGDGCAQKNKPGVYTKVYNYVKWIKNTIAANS

For experiment [4], the species on record is Oryctolagus cuniculus. Nature of the experiment: The ID50 value was the 50% inhibition of thrombus formation was measured on rabbits. Format: functional. The gist of the method:
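New Zealand rabbits (2-4 kg) under ketamine (50 mg/kg im) plus xylazine (10 mg/kg im). Femoral artery-vein shunt containing silk thread. Compound or saline vehicle given as continuous iv infusion via jugular vein, starting 1 h before shunt flow and continuing throughout (100 min).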

Experiment [5] has as its target T1, Serine protease 1. Nature of the experiment: The binding affinity was measured on trypsin obtained from Human purified enzymes. In outline: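 Inhibition constant against human purified trypsin, in 0.1 M sodium phosphate with 0.2 M NaCl and 0.5% PEG 6000, pH 7.0. Eight inhibitor levels were run, 10 down to 0.00316 µM. Absorbance was read at 405 nm for 30 min. Ki was derived from % activity relative to uninhibited rates using Km and substrate concentration. Duplicate runs alongside internal standards.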

In general, Ki refers to the equilibrium dissociation constant of an inhibitor or competing ligand from its target. A low value points to higher affinity.

Coagulation factor X, sequence (P00742 41-179 limits assumed): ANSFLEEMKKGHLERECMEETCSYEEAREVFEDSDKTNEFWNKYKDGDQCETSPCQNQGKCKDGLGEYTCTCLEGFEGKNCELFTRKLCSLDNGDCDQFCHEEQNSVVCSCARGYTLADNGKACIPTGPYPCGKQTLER
Coagulation factor X, sequence (P00742 235-488 limits assumed): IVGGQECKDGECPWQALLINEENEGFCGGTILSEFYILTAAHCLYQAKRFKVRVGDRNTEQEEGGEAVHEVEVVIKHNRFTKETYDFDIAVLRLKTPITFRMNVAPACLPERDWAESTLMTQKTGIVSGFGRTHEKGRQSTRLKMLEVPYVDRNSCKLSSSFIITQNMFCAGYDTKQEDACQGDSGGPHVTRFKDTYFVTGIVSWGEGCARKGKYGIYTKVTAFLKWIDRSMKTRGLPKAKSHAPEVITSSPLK

Consider `COC(=O)CC1(C(=O)Nc2ccc(-c3cccc(C)c3)cc2)CC(c2cccc(C(=N)N)c2)=NO1` (stereo not given), for which the Ki in experiment [1] is 240 nM; in experiment [2] it was 2100 nM.
As for `COC(=O)CC1(C(=O)Nc2ccc(-c3cccc(OC)c3)cc2)CC(c2cccc(C(=N)N)c2)=NO1` (stereo not given), the inhibition constant (Ki) in experiment [3] was 390 nM; in experiment [1], 200 nM; in experiment [2], 2700 nM.
Taken in the same sequence, the figures for `COC(=O)CC1(C(=O)Nc2ccc(-c3ccccc3C(F)(F)F)cc2)CC(c2cccc(C(=N)N)c2)=NO1` (stereo not given) were 230 nM, 28 nM and 1400 nM.
As to `COC(=O)CC1(C(=O)Nc2ccc(-c3ccccc3S(N)(=O)=O)nc2)CC(c2cccc(C(=N)N)c2)=NO1` (stereo not given), the inhibition constant (Ki) in experiment [3] is 180 nM; in experiment [1] it was 19 nM; in experiment [2], 10800 nM.
Taken in the same sequence, the figures for `COC(=O)CC1(C(=O)Nc2ccc(-c3ccccc3OC)cc2)CC(c2cccc(C(=N)N)c2)=NO1` (stereo not given) were 310 nM, 62 nM and 2800 nM.
Taken in the same sequence, the figures for `COC(=O)CC1(C(=O)Nc2ccc(-c3ccccc3S(N)(=O)=O)cc2C)CC(c2cccc(C(=N)N)c2)=NO1` (stereo not given) were 300 nM, 8.8 nM and 3100 nM.
Taken in the same sequence, the figures for `COC(=O)CC1(C(=O)Nc2ccc(-c3ccccc3C(=O)OC)cc2)CC(c2cccc(C(=N)N)c2)=NO1` (stereo not given) were 300 nM, 53 nM and 2100 nM.
Regarding `COC(=O)CC1(C(=O)Nc2ccc(-c3ccccc3S(N)(=O)=O)cc2F)CC(c2cccc(C(=N)N)c2)=NO1` (stereo not given), the inhibition constant (Ki) is 120 nM in experiment [3], 4.2 nM in experiment [1] and 3800 nM in experiment [2].
Turning to `COC(=O)CC1(C(=O)Nc2ccc(-c3cccc(S(N)(=O)=O)c3)cc2)CC(c2cccc(C(=N)N)c2)=NO1` (stereo not given), the inhibition constant (Ki) amounted to 340 nM in experiment [3], 68 nM in experiment [1] and 3100 nM in experiment [2].
Taken in the same sequence, the figures for `COC(=O)CC1(C(=O)Nc2ccc(-c3ccccc3S(C)(=O)=O)cc2)CC(c2cccc(C(=N)N)c2)=NO1` (stereo not given) were 100 nM, 4.2 nM and 600 nM.
In the case of `COC(=O)CC1(C(=O)Nc2ccc(-c3ccccc3)cc2)CC(c2cccc(C(=N)N)c2)=NO1` (stereo not given), the values for the Ki in experiment [3], in experiment [1] and in experiment [2] were 470 nM, 220 nM and 3500 nM, respectively.
Taken in the same sequence, the figures for `COC(=O)CC1(C(=O)Nc2ccc(-c3ccccc3C)cc2)CC(c2cccc(C(=N)N)c2)=NO1` (stereo not given) were 390 nM, 210 nM and 1800 nM.
Taken in the same sequence, the figures for `COC(=O)CC1(C(=O)Nc2ccc(-c3ccccc3SC)cc2)CC(c2cccc(C(=N)N)c2)=NO1` (stereo not given) were 260 nM, 66 nM and 1200 nM.
Taken in the same sequence, the figures for `COC(=O)CC1(C(=O)Nc2ccc(-c3cccc(C(F)(F)F)c3)cc2)CC(c2cccc(C(=N)N)c2)=NO1` (stereo not given) were 570 nM, 240 nM and 1200 nM.
Compound `COC(=O)CC1(C(=O)Nc2ccc(-c3ccccc3S(N)(=O)=O)cc2)CC(c2cccc(C(=N)N)c2)=NO1.O=C(O)C(F)(F)F` (racemic) registered an ID50 in experiment [4] of 0.6 µM/h/kg. For the same compound, affinity in experiment [3] was put at a Ki of 121 nM.
In experiment [4], `COC(=O)CC1(C(=O)Nc2ncc(-c3ccccc3S(N)(=O)=O)cn2)CC(c2cccc(C(=N)N)c2)=NO1.O=C(O)C(F)(F)F` (racemic) displayed an ID50 of 0.4 µM/h/kg.
As to `COC(=O)CC1(C(=O)Nc2ccc(-c3ccccc3S(N)(=O)=O)cn2)CC(c2cccc(C(=N)N)c2)=NO1.O=C(O)C(F)(F)F` (racemic), in experiment [4], the ID50 stood at 0.3 µM/h/kg. Also, the inhibitory constant (Ki) was determined as 25 nM in experiment [3] and 0.96 nM in experiment [1].
In experiment [4], `COC(=O)CC1(C(=O)Nc2ccc(-c3ccccc3S(N)(=O)=O)cc2)CC(c2cccc(C(=N)N)c2)=NO1.O=C(O)C(F)(F)F` (single isomer, unassigned; (+)) showed an ID50 of 2 µM/h/kg. For the same compound, the Ki in experiment [3] was 300 nM; in experiment [2], above 21000 nM.
On to `COC(=O)CC1(C(=O)Nc2ccc(-c3ccccc3S(N)(=O)=O)cn2)CC(c2cccc(C(=N)N)c2)=NO1.O=C(O)C(F)(F)F` (single isomer, unassigned; (+)), for which the ID50 in experiment [4] was 0.6 µM/h/kg. Also, the inhibition constant Ki in experiment [3] turned out to be 130 nM; in experiment [1] it was 7 nM; in experiment [2] it was 18000 nM.
As for `CC(=O)N[C@H](Cc1ccccc1)C(=O)N1CCC[C@@H]1C(=O)NC(CCCN=C(N)N)B(O)O` (single isomer, unassigned; (-)), the Ki in experiment [1] stood at 40 nM; in experiment [5], 55 nM.
For the compound `COC(=O)CC1(C(=O)Nc2ccc(-c3ccccc3S(N)(=O)=O)cc2)CC(c2cccc(C(=N)N)c2)=NO1.O=C(O)C(F)(F)F` (single isomer, unassigned; (-)), the ID50 in experiment [4] was found to be 0.2 µM/h/kg. The values for the Ki in experiment [3] and in experiment [2] were 98 nM and 2400 nM, respectively.
Compound `COC(=O)CC1(C(=O)Nc2ncc(-c3ccccc3S(N)(=O)=O)cn2)CC(c2cccc(C(=N)N)c2)=NO1.O=C(O)C(F)(F)F` (single isomer, unassigned; (-)) displayed an ID50 in experiment [4] of 0.15 µM/h/kg. For the same compound, the inhibition constant Ki came to 170 nM in experiment [3], 2.3 nM in experiment [1] and 8900 nM in experiment [2].
Taken in the same sequence, the figures for `COC(=O)CC1(C(=O)Nc2ccc(-c3ccccc3S(N)(=O)=O)cn2)CC(c2cccc(C(=N)N)c2)=NO1.O=C(O)C(F)(F)F` (single isomer, unassigned; (-)) were 0.26 µM/h/kg, 17 nM, 0.83 nM and 2900 nM.
For `COC(=O)CC1(C(=O)Nc2ccc(-c3ccccc3S(N)(=O)=O)cn2)CC(c2cccc(C(=N)N)c2)=NO1` (stereo in doubt; 30), the inhibitory constant (Ki) in experiment [3] stood at 25 nM; in experiment [1], 0.96 nM.
As to `COC(=O)CC1(C(=O)Nc2ncc(-c3ccccc3S(N)(=O)=O)cn2)CC(c2cccc(C(=N)N)c2)=NO1` (stereo in doubt; 31), the results for the Ki in experiment [3] and in experiment [2] were 336 nM and 14000 nM, respectively.
Take `COC(=O)CC1(C(=O)Nc2ncc(-c3ccccc3S(N)(=O)=O)cn2)CC(c2cccc(C(=N)N)c2)=NO1.O=C(O)C(F)(F)F` (stereo in doubt; 34(+)): the ID50 in experiment [4] is above 1.5 µM/h/kg. Further, the inhibitory constant (Ki) in experiment [3] is 710 nM; in experiment [1], 12 nM; in experiment [2] it was above 21000 nM.
